Source: PubChem (Johns Hopkins Ion Channel Center)
An excerpt weighted towards active compounds, which were near 3.7% of everything screened.
Kir21 inh: blocks the mouse Kir2.1 inward-rectifier potassium channel; P35561; AID 1672; HEK293-Kir2.1, FluxOR thallium flux fluorescence; active compounds read low; B-score at 10 µM; 0.85% of 310,000 active;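 active means fluorescence ratio B-score at or below minus 3 SD of library scores, with starting-brightness B-score within 2 SD, cut at about -4.2 in these data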;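 further: channel flux triggered by added potassium and thallium sulfate stimulus; B-score of peak minus minimum fluorescence over baseline after thallium stimulus; more negative B-score means stronger Kir2.1 block with less thallium influx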
hERG rescue: hERG (human) protection from proarrhythmic block. Q12809. CHO-hERG, FluxOR thallium flux, dofetilide IC70 present. activation (rescue from dofetilide block), less the hit threshold, % at 10 µM. 0.51% of 310,000 active;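 active means activation above the mean of controls blocked by dofetilide plus 5 SD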;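 further: thallium influx through hERG after potassium depolarization seen as dye fluorescence rise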
Target sequence (Q12809 whole entry, looked up): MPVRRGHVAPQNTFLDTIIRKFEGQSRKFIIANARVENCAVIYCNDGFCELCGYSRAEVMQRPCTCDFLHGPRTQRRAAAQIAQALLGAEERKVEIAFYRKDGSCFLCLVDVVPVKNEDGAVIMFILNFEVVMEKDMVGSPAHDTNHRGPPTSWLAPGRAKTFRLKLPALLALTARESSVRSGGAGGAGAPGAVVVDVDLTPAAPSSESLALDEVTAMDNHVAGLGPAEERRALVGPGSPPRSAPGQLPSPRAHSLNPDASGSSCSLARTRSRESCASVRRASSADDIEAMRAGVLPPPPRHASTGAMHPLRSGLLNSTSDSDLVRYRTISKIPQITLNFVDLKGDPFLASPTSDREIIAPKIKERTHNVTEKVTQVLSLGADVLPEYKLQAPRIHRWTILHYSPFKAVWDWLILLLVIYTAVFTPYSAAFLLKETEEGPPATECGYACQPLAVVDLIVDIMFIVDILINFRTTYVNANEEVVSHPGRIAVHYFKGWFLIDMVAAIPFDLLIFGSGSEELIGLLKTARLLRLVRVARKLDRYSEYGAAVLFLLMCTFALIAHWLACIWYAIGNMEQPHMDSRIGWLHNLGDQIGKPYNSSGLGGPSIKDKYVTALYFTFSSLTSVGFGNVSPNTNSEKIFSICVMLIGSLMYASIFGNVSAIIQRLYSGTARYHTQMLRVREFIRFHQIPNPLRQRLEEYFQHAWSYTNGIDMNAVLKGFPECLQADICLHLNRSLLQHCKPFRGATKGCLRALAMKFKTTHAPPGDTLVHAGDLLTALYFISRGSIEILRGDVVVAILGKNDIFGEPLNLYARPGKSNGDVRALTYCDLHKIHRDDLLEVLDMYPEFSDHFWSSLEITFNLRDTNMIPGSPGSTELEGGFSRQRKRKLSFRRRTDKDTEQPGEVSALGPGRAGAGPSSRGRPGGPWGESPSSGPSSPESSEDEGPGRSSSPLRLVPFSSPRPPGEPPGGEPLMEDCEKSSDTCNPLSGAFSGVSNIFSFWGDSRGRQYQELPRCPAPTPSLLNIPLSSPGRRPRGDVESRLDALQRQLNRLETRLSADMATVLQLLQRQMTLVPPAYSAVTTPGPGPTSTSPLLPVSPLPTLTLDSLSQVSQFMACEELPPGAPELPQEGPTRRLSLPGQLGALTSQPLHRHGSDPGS
KCNK9 block: inhibitors of human KCNK9 two-pore domain potassium channel; Q9NPC2; HEK293 KCNK9, FluxOR thallium flux fluorescence; active compounds read low; B-score at 10 µM; 1.2% of 310,000 active;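 active means ratio B-score over 3 SD below the library mean, with starting fluorescence within 5 SD of its mean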;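 further: negative B-score means less thallium flux so channel inhibition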
KCNQ1 inh: blocks the human KCNQ1 potassium channel; B-score at 10 µM; AID 2642; CHO-K1 KCNQ1, FluxOR thallium flux fluorescence; active compounds read high; 1.3% of 310,000 active;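 active means compounds whose thallium flux B-score, printed positive for inhibition, exceeds three library SD while starting fluorescence stays within three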;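 further: channel opened by potassium depolarization with thallium stimulus after 20 min compound exposure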
KCNK3 inh: human KCNK3 channel inhibition, primary screen. O14649. CHO-KCNK3 thallium flux, FluxOR fluorescence; active compounds read low. B-score at 10 µM. 0.84% of 340,000 active;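 active means B-score under library mean minus 4 SD, starting fluorescence ratio at most library mean plus 5 SD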;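 further: more negative B-score means stronger inhibition of thallium flux through KCNK3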
KCNQ1 act: potentiates or activates the human KCNQ1 potassium channel; P51787; CHO-K1 KCNQ1, thallium flux FluxOR fluorescence; active compounds read high; B-score at 10 µM; 0.35% of 310,000 active; AID 2648;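 active means fluorescence ratio B-score, a plate-corrected score, at least three library SD, with initial intensity B-score within 5 SD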
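Material: CHO-K1 cells stably expressing KCNQ1. Medium: assay buffer for compound exposure, DMSO matched across wells. Reagent: K+/Tl+ depolarizing stimulus. Compound dosing: single-concentration screen. Times: 37 °C overnight plating, 90-min dark dye load, 20-min compound pretreatment. Technique: FluxOR Tl+ flux fluorescence.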
* marks the source's active call; other numbers are inactive results.

Results for O=C(NC1CCCCC1)C(c1cccs1)N(Cc1cccs1)C(=O)c1cccs1 (stereo unspecified) ?
Kir21 inh: -0.25; hERG rescue: -12; KCNK9 block: inactive; KCNQ1 inh: 8*; KCNK3 inh: inactive; KCNQ1 act: inactive

How did CCOC(=O)C1CCN(S(=O)(=O)c2cccc3nonc23)CC1 do in these assays?
Kir21 inh: 1.2; hERG rescue: 14*; KCNK9 block: inactive; KCNQ1 inh: inactive; KCNK3 inh: inactive; KCNQ1 act: inactive

Results for O=C(CCCN1CCOCC1)c1ccc2c(c1)OCCO2 ?
Kir21 inh: 0.76; hERG rescue: -4; KCNK9 block: inactive; KCNQ1 inh: inactive; KCNK3 inh: inactive; KCNQ1 act: inactive

Results for Cn1c(O)c(N=Nc2nc(-c3ccccc3)cs2)c2ccccc21 ?
Kir21 inh: 1.4; hERG rescue: 35*; KCNK9 block: inactive; KCNQ1 inh: inactive; KCNK3 inh: inactive; KCNQ1 act: 60*

What do the screens show for `C/C(=N\NC(=O)c1nnn(-c2nonc2N)c1CN(C)c1ccccc1)c1ccccn1`?
Kir21 inh: -0.06; hERG rescue: -10; KCNK9 block: -7.6*; KCNQ1 inh: inactive; KCNK3 inh: inactive; KCNQ1 act: inactive

Results for CCCCn1c(=O)nc2n(-c3ccccc3C)c3ccccc3cc-2c1=O ?
Kir21 inh: 2.9; hERG rescue: -12; KCNK9 block: inactive; KCNQ1 inh: inactive; KCNK3 inh: inactive; KCNQ1 act: 11*

How did CSc1nnc(-c2cc(-c3ccc(C)cc3)nc3ccccc23)o1 do in these assays?
Kir21 inh: 0.88; hERG rescue: -14; KCNK9 block: -7.4*; KCNQ1 inh: inactive; KCNK3 inh: inactive; KCNQ1 act: inactive

Results for CC(C)(C)OC(=O)N[C@@H](Cc1ccccc1)c1nnc(S(=O)(=O)Cc2cccc(F)c2)o1 ?
Kir21 inh: 0.63; hERG rescue: -11; KCNK9 block: inactive; KCNQ1 inh: inactive; KCNQ1 act: inactive

What do the screens show for `O=C(COc1ccc(Br)cc1Br)NC(=S)N1CCCc2ccccc21`?
Kir21 inh: 2.2; hERG rescue: 6.8*; KCNK9 block: inactive; KCNQ1 inh: inactive; KCNK3 inh: inactive; KCNQ1 act: inactive

What do the screens show for `COc1ccc(C)cc1NC(=O)CSc1nc2ccccc2nc1N1CCCC1`?
Kir21 inh: 0.98; hERG rescue: -12; KCNK9 block: inactive; KCNQ1 inh: inactive; KCNK3 inh: inactive; KCNQ1 act: inactive

How did COc1ccc(-c2noc(CSc3ccccc3)n2)cc1OC do in these assays?
Kir21 inh: 1.6; hERG rescue: -15; KCNK9 block: inactive; KCNQ1 inh: inactive; KCNK3 inh: inactive; KCNQ1 act: inactive

What do the screens show for `O=C(CC(=O)c1ccccc1)CC(O)(C=Cc1ccccc1)c1ccccc1` (stereo unspecified)?
KCNK3 inh: -9.1*

Results for O=C(Nc1cc(C(F)(F)F)ccc1Cl)C(Sc1nnc(-c2cccs2)o1)c1ccccc1 (stereo unspecified) ?
Kir21 inh: -1.9; hERG rescue: -13; KCNK9 block: inactive; KCNQ1 inh: 6*; KCNK3 inh: inactive; KCNQ1 act: inactive

Results for CC(=O)c1ccc(NC(=O)CN2CCC(NC(=O)C3CCCCC3)CC2)cc1 ?
Kir21 inh: -0.9; hERG rescue: 6.1*; KCNK9 block: inactive; KCNQ1 inh: inactive; KCNK3 inh: inactive; KCNQ1 act: inactive

Results for CC(=O)c1cccc(NC(=O)C(=O)Nc2cccc3ccccc23)c1 ?
Kir21 inh: -1.2; hERG rescue: 5.2*; KCNK9 block: inactive; KCNQ1 inh: inactive; KCNK3 inh: inactive; KCNQ1 act: inactive

What do the screens show for `CC(=O)c1ccc(NC(=S)Nc2ccn(Cc3ccc(Br)cc3)n2)cc1`?
Kir21 inh: 1.2; hERG rescue: 4; KCNK9 block: inactive; KCNQ1 inh: inactive; KCNK3 inh: inactive; KCNQ1 act: inactive

Results for Cc1ccccc1-n1ncc2c1CC(C)(C)CC2NC(=O)c1cn[nH]c1C (stereo unspecified) ?
Kir21 inh: -0.68; hERG rescue: -11; KCNK9 block: inactive; KCNQ1 inh: inactive; KCNK3 inh: inactive; KCNQ1 act: inactive

Results for COc1ccc(CC(=O)OCC(=O)Nc2ccc(F)cc2)cc1 ?
KCNK3 inh: inactive

Results for C=CCn1c(Br)nc2c1c(=O)[nH]c(=O)n2C ?
Kir21 inh: -0.54; hERG rescue: 5.5*; KCNK9 block: inactive; KCNQ1 inh: inactive; KCNK3 inh: inactive; KCNQ1 act: inactive

Results for Cc1ccc(S(=O)(=O)N2CCOCC2)cc1NC(=O)COC(=O)CCOc1ccc(C(C)(C)C)cc1 ?
Kir21 inh: 1.5; hERG rescue: -18; KCNK9 block: inactive; KCNQ1 inh: 8*; KCNK3 inh: inactive; KCNQ1 act: inactive

What do the screens show for `COc1ccc(CNC[C@H]2O[C@@H](n3ccc(=O)[nH]c3=O)[C@H](O)[C@@H]2O)cc1OC`?
KCNK3 inh: inactive

What do the screens show for `CCOc1ccc(NC(=O)COc2cccc3c2CCN(Cc2cccnc2)C3=O)cc1`?
Kir21 inh: -0.71; hERG rescue: -7; KCNK9 block: inactive; KCNQ1 inh: inactive; KCNK3 inh: inactive; KCNQ1 act: inactive

How did CCOC(=O)CSc1ccc(S(=O)(=O)N(C)C2CCCCC2)cc1[N+](=O)[O-] do in these assays?
Kir21 inh: -0.15; hERG rescue: -4; KCNK9 block: inactive; KCNQ1 inh: inactive; KCNK3 inh: -10*; KCNQ1 act: inactive

How did COc1ccc(-c2cc(C(=O)N(C)Cc3ccc(F)cc3)c3ccccc3n2)cc1OC do in these assays?
Kir21 inh: -0.57; hERG rescue: -11; KCNK9 block: inactive; KCNQ1 inh: inactive; KCNK3 inh: inactive; KCNQ1 act: inactive

How did Cc1cc(C(=O)N2CCN(C(c3ccccc3)c3ccccc3)CC2)on1 do in these assays?
Kir21 inh: 0.17; hERG rescue: -11; KCNK9 block: inactive; KCNQ1 inh: inactive; KCNK3 inh: inactive; KCNQ1 act: inactive

What do the screens show for `Cc1nn(-c2ccccc2)c(C)c1/C=N/NC(=O)CSc1nnc(SCc2ccccc2Cl)s1`?
Kir21 inh: 0.73; hERG rescue: -13; KCNK9 block: inactive; KCNQ1 inh: 6*; KCNK3 inh: inactive; KCNQ1 act: inactive
